Data reported in ChEMBL document CHEMBL5625229 (Eur J Med Chem, 2023).

Assays:
[1] = Efflux ratio of apparent permeability across basal to apical membrane over apical to basal membrane in human Caco-2 cells at 100 uM incubated fro 120 mins by spectroscopy; type: ADME, cell-based
Method in brief: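 Caco-2 grown 21 days on Transwell filters, with TEER checked daily (above 1000 Ω taken as optimal). Washed in HBSS and equilibrated 30 min at 37 °C, then compound at 100 µM added to the donor side (apical or basolateral), with fresh HBSS on the receiver side, for 120 min at 37 °C. Acceptor concentration by UV spectroscopy gives Papp (nm/s). Ratio = Papp BA/AB, three experiments in duplicate.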

[2] = target: Multidrug resistance-associated protein 1 (Homo sapiens, UniProt P33527); assay: Inhibition of MRP1 (unknown origin) overexpressed in MDCK cells using Calcein-AM as substrate preincubated for 30 mins followed by substrate addition measured after 30 mins by fluorescence based assay; type: cell-based
Chain of Multidrug resistance-associated protein 1 (P33527 whole entry): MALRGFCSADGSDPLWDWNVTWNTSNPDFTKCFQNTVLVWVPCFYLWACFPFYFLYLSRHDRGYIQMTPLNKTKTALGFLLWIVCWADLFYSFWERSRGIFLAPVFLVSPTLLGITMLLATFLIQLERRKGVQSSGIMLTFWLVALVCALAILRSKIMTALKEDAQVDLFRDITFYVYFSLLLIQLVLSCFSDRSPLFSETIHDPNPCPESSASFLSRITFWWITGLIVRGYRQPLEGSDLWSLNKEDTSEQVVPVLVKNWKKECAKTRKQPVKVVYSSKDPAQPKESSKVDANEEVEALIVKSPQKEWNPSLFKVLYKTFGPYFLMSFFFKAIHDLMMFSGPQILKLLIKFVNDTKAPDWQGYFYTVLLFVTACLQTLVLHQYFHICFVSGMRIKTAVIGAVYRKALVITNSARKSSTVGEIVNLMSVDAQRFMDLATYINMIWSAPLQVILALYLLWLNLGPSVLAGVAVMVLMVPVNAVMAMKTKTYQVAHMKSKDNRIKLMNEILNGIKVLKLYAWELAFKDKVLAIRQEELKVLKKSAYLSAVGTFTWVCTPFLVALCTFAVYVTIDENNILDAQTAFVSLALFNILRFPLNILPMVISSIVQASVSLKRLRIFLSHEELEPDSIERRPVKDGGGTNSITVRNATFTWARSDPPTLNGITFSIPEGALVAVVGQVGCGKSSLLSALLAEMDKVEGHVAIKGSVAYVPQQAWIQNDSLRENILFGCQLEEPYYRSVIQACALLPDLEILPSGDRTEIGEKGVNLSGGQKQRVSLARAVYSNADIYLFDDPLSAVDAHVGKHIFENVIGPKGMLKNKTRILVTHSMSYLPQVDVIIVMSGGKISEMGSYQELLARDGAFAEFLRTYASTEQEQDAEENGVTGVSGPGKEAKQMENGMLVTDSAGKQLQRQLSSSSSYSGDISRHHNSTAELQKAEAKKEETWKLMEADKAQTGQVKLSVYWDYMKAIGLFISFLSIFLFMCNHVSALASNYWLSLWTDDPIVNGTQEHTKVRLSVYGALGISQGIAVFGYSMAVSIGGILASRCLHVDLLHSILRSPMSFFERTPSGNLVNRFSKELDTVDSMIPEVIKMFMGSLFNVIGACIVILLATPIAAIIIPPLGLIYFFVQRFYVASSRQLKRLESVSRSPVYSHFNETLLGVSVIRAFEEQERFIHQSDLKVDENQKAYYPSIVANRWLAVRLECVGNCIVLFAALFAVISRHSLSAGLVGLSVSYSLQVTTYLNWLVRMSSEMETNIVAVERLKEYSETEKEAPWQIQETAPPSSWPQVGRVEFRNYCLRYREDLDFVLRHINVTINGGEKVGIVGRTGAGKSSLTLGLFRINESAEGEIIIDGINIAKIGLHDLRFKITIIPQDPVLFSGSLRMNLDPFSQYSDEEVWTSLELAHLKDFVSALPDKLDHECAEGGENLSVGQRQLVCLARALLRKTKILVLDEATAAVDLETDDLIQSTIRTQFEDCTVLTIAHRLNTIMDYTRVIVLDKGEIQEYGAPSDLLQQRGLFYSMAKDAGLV
Method in brief: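 MDCK-MRP1 cells, 30 000/well, grown overnight, then treated with compound (final 0.01 nM–100 µM, lower for very potent ones) in medium for 30 min at 37 °C. Calcein-AM added at 2.5 µM final for 30 min, then three ice-cold PBS washes. Fluorescence read at 485/535 nm against untreated cells. EC50 from fluorescence increase versus log dose, mean ± SEM of three experiments in duplicate.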

[3] = target: T1, Broad substrate specificity ATP-binding cassette transporter ABCG2 (Homo sapiens, UniProt Q9UNQ0); assay: Inhibition of BCRP (unknown origin) overexpressed in MDCK cells using Hoechst 33342 as substrate preincubated for 30 mins followed by substrate addition measured after 30 mins by fluorescence based assay; type: cell-based
T1 sequence (Q9UNQ0 whole entry): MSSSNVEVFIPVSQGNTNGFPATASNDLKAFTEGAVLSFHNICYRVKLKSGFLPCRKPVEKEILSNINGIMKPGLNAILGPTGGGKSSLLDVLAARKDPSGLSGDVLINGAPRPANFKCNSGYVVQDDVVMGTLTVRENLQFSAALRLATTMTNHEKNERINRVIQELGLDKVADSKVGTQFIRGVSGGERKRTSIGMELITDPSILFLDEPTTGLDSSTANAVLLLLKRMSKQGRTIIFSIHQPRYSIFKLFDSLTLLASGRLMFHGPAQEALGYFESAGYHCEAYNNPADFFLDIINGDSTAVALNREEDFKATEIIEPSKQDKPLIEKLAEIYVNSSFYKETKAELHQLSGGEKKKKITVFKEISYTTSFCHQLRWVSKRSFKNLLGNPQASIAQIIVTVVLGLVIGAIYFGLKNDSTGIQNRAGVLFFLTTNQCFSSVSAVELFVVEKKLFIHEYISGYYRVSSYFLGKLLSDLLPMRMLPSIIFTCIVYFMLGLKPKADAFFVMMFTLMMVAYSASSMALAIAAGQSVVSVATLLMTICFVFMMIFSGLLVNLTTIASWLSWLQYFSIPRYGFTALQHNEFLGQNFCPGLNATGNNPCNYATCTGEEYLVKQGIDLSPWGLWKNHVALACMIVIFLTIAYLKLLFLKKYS

[4] = tested on: HT-29; assay: Antiproliferative activity against human HT-29 cells at 1 to 10 uM incubated for 48 hrs relative to control; type: functional; conditions: dose 1-10 µM
Method in brief: (§1)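 Compound alone (1 μM and 10 μM), 48 h, on HT29 or on HT29/DX (the latter kept in 100 nM doxorubicin to hold resistance). Cells seeded 10 000/well, compound added after 24 h. Viability by MTT (0.5 mg/mL, 3–4 h), formazan in DMSO/EtOH 1:1, absorbance 570/630 nm. Three independent experiments in duplicate.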

[5] = Antiproliferative activity against doxorubicin-resistant human HT-29 cells at 1 to 10 uM incubated for 48 hrs relative to control; type: functional, doxorubicin-resistant human HT-29 cell; conditions: dose 1-10 µM; method in brief: as §1
[6] = target: ATP-dependent translocase ABCB1 (Homo sapiens, UniProt P08183); assay: Inhibition of MDR1 (unknown origin) overexpressed in MDCK cells using Calcein-AM as substrate preincubated for 30 mins followed by substrate addition measured after 30 mins by fluorescence based assay; type: cell-based
Chain of ATP-dependent translocase ABCB1 (P08183 whole entry): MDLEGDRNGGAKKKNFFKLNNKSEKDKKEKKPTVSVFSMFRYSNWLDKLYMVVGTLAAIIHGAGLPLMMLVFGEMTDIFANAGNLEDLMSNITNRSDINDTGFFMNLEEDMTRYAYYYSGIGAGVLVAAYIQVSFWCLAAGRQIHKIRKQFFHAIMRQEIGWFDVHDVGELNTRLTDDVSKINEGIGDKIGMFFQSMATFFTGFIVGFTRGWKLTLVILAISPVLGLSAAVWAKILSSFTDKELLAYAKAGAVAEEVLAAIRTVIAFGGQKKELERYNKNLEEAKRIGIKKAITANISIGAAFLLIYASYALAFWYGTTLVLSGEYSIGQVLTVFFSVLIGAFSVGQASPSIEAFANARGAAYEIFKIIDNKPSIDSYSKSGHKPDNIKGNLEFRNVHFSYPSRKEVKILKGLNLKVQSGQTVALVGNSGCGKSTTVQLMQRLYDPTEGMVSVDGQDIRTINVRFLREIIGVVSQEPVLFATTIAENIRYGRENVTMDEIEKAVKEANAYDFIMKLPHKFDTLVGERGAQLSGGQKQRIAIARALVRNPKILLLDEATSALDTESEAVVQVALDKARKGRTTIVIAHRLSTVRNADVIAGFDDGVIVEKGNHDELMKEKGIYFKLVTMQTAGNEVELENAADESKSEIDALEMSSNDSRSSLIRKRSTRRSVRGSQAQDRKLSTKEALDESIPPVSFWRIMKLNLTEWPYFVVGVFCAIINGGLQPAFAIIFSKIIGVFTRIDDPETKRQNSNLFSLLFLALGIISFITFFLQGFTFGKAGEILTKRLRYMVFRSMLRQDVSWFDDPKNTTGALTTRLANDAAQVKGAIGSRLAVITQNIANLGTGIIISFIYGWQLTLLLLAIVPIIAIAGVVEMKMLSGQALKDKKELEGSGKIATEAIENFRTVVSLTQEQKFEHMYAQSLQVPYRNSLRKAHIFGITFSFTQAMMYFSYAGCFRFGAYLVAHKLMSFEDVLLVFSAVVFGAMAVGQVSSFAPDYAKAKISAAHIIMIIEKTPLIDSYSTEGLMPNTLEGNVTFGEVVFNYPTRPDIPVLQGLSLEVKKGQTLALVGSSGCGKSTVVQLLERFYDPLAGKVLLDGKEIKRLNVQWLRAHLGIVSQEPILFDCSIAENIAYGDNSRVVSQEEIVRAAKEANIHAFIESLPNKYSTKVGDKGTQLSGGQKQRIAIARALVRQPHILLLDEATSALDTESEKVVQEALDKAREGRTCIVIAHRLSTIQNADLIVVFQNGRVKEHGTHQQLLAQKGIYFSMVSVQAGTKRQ

[7] = Potentiation of DOX-induced cytotoxicity against doxorubicin-resistant human HT-29 cells assessed as reduction in cell viability at 10 uM incubated for 48 hrs relative to control; type: functional, doxorubicin-resistant human HT-29 cell
Method in brief: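 HT29/DX cells (10 000/well) were given compound at 1 or 10 µM together with 5 µM doxorubicin 24 h after seeding. After 48 h, viability by MTT (0.5 mg/mL, 3–4 h, 37 °C), read at 570/630 nm against untreated cells. Three independent experiments, technical duplicates; one-way ANOVA.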

Row | Compound | efflux ratio at 2 h, 100 µM [1] | EC50 [2] [µM] | EC50 [3] [µM] | Activity [4] [%] | Activity [5] [%] | EC50 [6] [µM] | Activity [7] [%]
1 | COc1cc2c(cc1OC)CN(CCc1ccc(NC(=O)c3cc(OC)c(OC)cc3NC(=O)c3cnc4ccccc4c3)cc1)CC2 | 22 | – | – | – | – | – | –
2 | COc1cc2c(cc1OC)CN(CCc1ccc(NC(=O)c3cccc4c(=O)c5cccc(OC)c5[nH]c34)cc1)CC2 | – | > 100 | – | – | – | – | –
3 | COc1cc2c(cc1OC)CN(CCc1ccc(-c3nnc(-c4c(OC)cccc4OC)o3)cc1)CC2 | – | > 100 | > 100 | – | – | – | –
4 | COc1cc2c(cc1OC)CN(CCc1ccc(-c3nnc(/C=C/c4cc(OC)c(OC)c(OC)c4)o3)cc1)CC2 | – | > 100 | – | – | – | – | –
5 | COc1cc2c(cc1OC)CN(CCc1ccc(-c3nnc(-c4c(OC)c(OC)cc5ccccc45)o3)cc1)CC2 | 9.7 | > 100 | > 100 | ~10 | ~10 | 0.046 | –
6 | COc1cc2c(cc1OC)CN(CCc1ccc(-c3nnc(-c4cccc(OC)c4OC)o3)cc1)CC2 | 6.8 | > 100 | > 100 | ~10 | ~10 | 0.4 | –
7 | COc1cc2c(cc1OC)CN(CCc1ccc(-n3nnnc3/C=C/c3cc(OC)c(OC)c(OC)c3)cc1)CC2 | – | > 100 | – | – | – | 5.27 | –
8 | COc1cc2c(cc1OC)CN(CCc1ccc(-n3nnc(-c4ccc(OC)c(OC)c4OC)n3)cc1)CC2 | – | > 100 | – | – | – | 0.55 | –
9 | COc1cc2c(cc1OC)CN(CCc1ccc(-n3nnnc3-c3cc(OC)c(OC)c(OC)c3)cc1)CC2 | – | 4.33 | – | – | – | 0.63 | –
10 | COc1cc2c(cc1OC)CN(CCc1ccc(-n3nnnc3-c3c(OC)ccc4ccccc34)cc1)CC2 | – | > 100 | – | – | – | 0.75 | –
11 | COc1cc2c(cc1OC)CN(CCc1ccc(-n3nnc(-c4c(OC)ccc5ccccc45)n3)cc1)CC2 | 4.5 | > 100 | > 100 | ~10 | ~10 | 0.09 | –
12 | COc1cc2c(cc1OC)CN(CCc1ccc(-n3nnc(/C=C/c4cc(OC)c(OC)c(OC)c4)n3)cc1)CC2 | 5.4 | > 100 | 53.6 | ~10 | ~10 | 0.012 | –
13 | COc1cc2c(cc1OC)CN(CCc1ccc(-c3nnc(-c4cc(OC)c(OC)c(OC)c4)o3)cc1)CC2 | – | > 100 | – | – | – | 0.071 | –
14 | COc1cc2c(cc1OC)CN(CCc1ccc(-c3nnc(-c4ccc(OC)c(OC)c4OC)o3)cc1)CC2 | 6.5 | > 100 | > 100 | ~10 | ~10 | 0.44 | –
15 | COc1cc2c(cc1OC)CN(CCc1ccc(-n3nnnc3-c3c(OC)c(OC)cc4ccccc34)cc1)CC2 | 3.3 | > 100 | > 100 | – | – | 1.06 | –
16 | COc1cc2c(cc1OC)CN(CCc1ccc(-n3nnc(-c4c(OC)c(OC)cc5ccccc45)n3)cc1)CC2 | – | > 100 | – | – | – | 0.26 | –
17 | COc1cc2c(cc1OC)CN(CCc1ccc(-n3nnnc3-c3ccccc3OC)cc1)CC2 | – | > 100 | – | – | – | 0.95 | –
18 | COc1cc2c(cc1OC)CN(CCc1ccc(-n3nnc(-c4ccccc4OC)n3)cc1)CC2 | – | > 100 | – | – | – | 0.082 | –
19 | COc1cc2c(cc1OC)CN(CCc1ccc(-n3nnc(-c4cccc(OC)c4OC)n3)cc1)CC2 | – | > 100 | – | – | – | 0.14 | –
20 | COc1cc2c(cc1OC)CN(CCc1ccc(-n3nnc(-c4c(OC)cccc4OC)n3)cc1)CC2 | – | > 100 | – | – | – | – | –
21 | COc1cc2c(cc1OC)CN(CCc1ccc(-n3nnnc3-c3ccc(OC)c(OC)c3OC)cc1)CC2 | – | 7.49 | – | – | – | 0.75 | –
22 | COc1cc2c(cc1OC)CN(CCc1ccc(-c3nnc(-c4ccccc4OC)o3)cc1)CC2 | 6.3 | > 100 | > 100 | ~10 | ~10 | 0.019 | 64.3
23 | COc1cc2c(cc1OC)CN(CCc1ccc(-c3nnc(-c4c(OC)ccc5ccccc45)o3)cc1)CC2 | – | > 100 | > 100 | – | – | – | –
24 | COc1cc2c(cc1OC)CN(CCc1ccc(-n3nnc(-c4cc(OC)c(OC)c(OC)c4)n3)cc1)CC2 | – | > 100 | – | – | – | 0.26 | –
